Data on 45 compounds can be found in ChEMBL document CHEMBL5236663, “Structure-activity relationship of dibenzylideneacetone analogs against the neglected disease pathogen, Trypanosoma brucei” (Bioorg Med Chem Lett, 2023).

Activity calls are given as the source filed them. The calls are words filed in the database; no cut-off is given here. A value given as a limit tells only on which side of the number the result lay.

Data set [1] concerns Trypanosoma brucei. Kind of data set: Antitrypanosomal activity against Trypanosoma brucei Lister 427 assessed as parasite growth inhibition measured after 72 hrs by SYBER green staining based multilabel reader analysis. In kind it is functional, organism-based. Particulars: Lister 427, 72 h. The gist of the method: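 Bloodstream-form T. b. brucei Lister 427 were screened first at 4 μM, and compounds giving >50% growth inhibition went on to eight-point dose-response. Viability was read by SYBR green after 72 h, giving EC50. At least three assay replicates were run, each in duplicate, reported as mean ± SD.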

For a further data set, the system named is HEK293. As to the kind of experiment: Cytotoxicity against human HEK293 cells assessed as reduction in cell viability at 20 uM measured after 48 hrs by resazurin reagent based multilabel reader analysis. The class given is toxicity. Particulars: hek293, 48 h. For orientation: Alamar Blue is a resazurin reagent that responds to reducing activity.
Data set [2] can be described thus: Selectivity index, ratio of CC50 for cytotoxicity against human HEK293 cells to EC50 for antitrypanosomal activity against Trypanosoma brucei Lister 427. Particulars: read-out: Ratio CC50/EC50. The class given is toxicity, cell-based.
Data set [3] has as its system Trypanosoma brucei. Kind of data set: Antitrypanosomal activity against Trypanosoma brucei Lister 427 assessed as time required to kill the parasite at 0.5 to 2 uM by hemocytometer cell counting analysis. In kind it is functional. Particulars: dose 0.5-2 µM. The gist of the method: (§1)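 Time-to-kill on bloodstream-form Lister 427 parasites. Test compound was used at 1, 2 and 4 μM, and pentamidine at 0.5, 1 and 2 μM. Parasites were counted over time by hemocytometer, with counts normalized to a DMSO negative control. Three replicates, mean ± SD.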

Data set [4] relates to Trypanosoma brucei. Kind of data set: Antitrypanosomal activity against Trypanosoma brucei Lister 427 assessed as time required to kill the parasite at 1 to 4 uM by hemocytometer cell counting analysis. Particulars: dose 1-4 µM. The class given is functional. The procedure, abridged:
as §1

Data set [5] deals with Trypanosoma brucei. As to the kind of experiment: Antitrypanosomal activity against Trypanosoma brucei Lister 427 assessed as time required to kill the parasite at 2 to 4 uM by hemocytometer cell counting analysis. In kind it is functional. Particulars: dose 2-4 µM. The procedure, abridged:
as §1

Data set [6] deals with Trypanosoma brucei. As to the kind of experiment: Antitrypanosomal activity against Trypanosoma brucei Lister 427 assessed as parasite growth inhibition at 2 uM measured for 4 to 48 hrs by SYBER green staining based multilabel reader analysis. The class given is functional, organism-based. Particulars: time 4-48 hrs. The procedure, abridged:
(§2)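 Washout test on bloodstream-form Lister 427 trypanosomes to tell trypanocidal from trypanostatic action. Compound at 1, 2 or 4 μM was incubated for 6, 4 or 2 h respectively, and the parasites were then washed three times. Regrowth and division were monitored for a further 48 h.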

The subject of data set [7] is Trypanosoma brucei. Kind of data set: Antitrypanosomal activity against Trypanosoma brucei Lister 427 assessed as parasite growth inhibition at 4 uM measured for 2 to 48 hrs by SYBER green staining based multilabel reader analysis. In kind it is functional, organism-based. Particulars: time 2-48 hrs. The gist of the method:
as §2

For data set [8], the system named is Trypanosoma brucei. Kind of data set: Antitrypanosomal activity against Trypanosoma brucei Lister 427 assessed as parasite growth inhibition at 1 uM measured for 6 to 48 hrs by SYBER green staining based multilabel reader analysis. Particulars: time 6-48 hrs. The class given is functional, organism-based. The procedure, abridged:
as §2

As a reminder, the EC50 is the concentration giving half of the maximal effect. The CC50 is the concentration giving 50% cytotoxicity.

Take `COc1ccc(/C=C/C(=O)/C=C/c2ccc(OC)cc2)cc1`: in the data set on Trypanosoma brucei [1], the EC50 was more than 4 µM. Also, in the data set on HEK293, the CC50 was more than 20 µM.
Consider `O=C(/C=C/c1ccccc1Cl)/C=C/c1ccccc1Cl`, for which the concentration for a half-maximal effect (EC50) in the data set with Trypanosoma brucei [1] was 0.31 µM. In addition, the selectivity ratio in data set [2] was more than 10. Further, the CC50 in the data set with HEK293 was found to be 4.27 µM.
For `O=C(/C=C/c1ccc(F)cc1)/C=C/c1ccc(F)cc1`, the EC50 in the data set with Trypanosoma brucei [1] was found to be 1.42 µM. Also, the CC50 in the data set on HEK293 was determined as 7.64 µM.
For `O=C(/C=C/c1cccc(O)c1)CC(=O)/C=C/c1cccc(O)c1`, the EC50 in the data set with Trypanosoma brucei [1] was found to be 3.29 µM. Besides, in the data set with HEK293, the CC50 was 6.73 µM.
For `COc1cc(/C=C/C(=O)/C=C/c2ccc(O)c(OC)c2)ccc1O`, in the data set on Trypanosoma brucei [1], the EC50 was 0.84 µM. For the same compound, the CC50 with HEK293 is 9.74 µM.
As for `Cc1ccc(CCC(O)CCc2ccc(C)cc2)cc1`, in the data set on Trypanosoma brucei [1], the EC50 was more than 4 µM. Further, the CC50 in the data set on HEK293 was more than 20 µM.
As to `Cc1ccc(/C=C/C(=O)/C=C/c2ccccc2)cc1`, the EC50 with Trypanosoma brucei [1] is 3.74 µM.
As for `COc1cc(/C=C/C(=O)CC(=O)/C=C/c2cc(OC)c(OC)c(OC)c2)cc(OC)c1OC`, the concentration for a half-maximal effect (EC50) in the data set on Trypanosoma brucei [1] stood at 3.99 µM.
`OC(CCc1ccccc1Cl)CCc1ccccc1Cl`: in the data set with Trypanosoma brucei [1], the EC50 was more than 4 µM. For the same compound, in the data set on HEK293, the CC50 is more than 20 µM.
On to `O=C1/C(=C/c2ccccc2F)CNC/C1=C\c1ccccc1F`, for which, in the data set on Trypanosoma brucei [1], the EC50 is 0.2 µM. Moreover, in the data set with HEK293, the CC50 came to 3.58 µM.
The matching figures for `Cc1ccc(CCC(=O)CCc2ccc(C)cc2)cc1`: more than 4 µM and more than 20 µM.
As to `COc1ccc(/C=C/C(=O)CC(=O)/C=C/c2ccc(OC)c(OC)c2)cc1OC` [TETRAMETHOXYCURCUMIN], the EC50 with Trypanosoma brucei [1] was more than 4 µM. Moreover, the CC50 in the data set with HEK293 is more than 20 µM.
`COc1cccc(/C=C/C(=O)CC(=O)/C=C/c2cccc(OC)c2)c1`: the EC50 in the data set with Trypanosoma brucei [1] is more than 4 µM. Also, the CC50 in the data set with HEK293 was more than 20 µM.
Take `O=C(/C=C/c1ccc(C(F)(F)F)cc1)CC(=O)/C=C/c1ccc(C(F)(F)F)cc1`: the EC50 in the data set with Trypanosoma brucei [1] was more than 4 µM. Also, the CC50 with HEK293 is more than 20 µM.
Regarding `COc1ccc(/C=C/C(=O)/C=C/c2ccc(O)c(O)c2)cc1`, the EC50 in the data set with Trypanosoma brucei [1] amounted to 0.41 µM. In the data set with HEK293, the CC50 worked out at 6.61 µM.
On to `COc1ccc(CCC(O)CCc2ccc(OC)c(OC)c2)cc1OC`, for which the concentration giving a half-maximal response (EC50) with Trypanosoma brucei [1] was more than 4 µM. Moreover, in the data set on HEK293, the CC50 is more than 20 µM.
Consider `COc1cc(/C=C/C(=O)/C=C/c2cc(OC)cc(OC)c2)cc(OC)c1`, for which the EC50 in the data set on Trypanosoma brucei [1] stood at 0.24 µM. In addition, in the data set on HEK293, the CC50 was 1.45 µM.
Turning to `O=C(CCc1cccc(Br)c1)CCc1cccc(Br)c1`, the EC50 in the data set on Trypanosoma brucei [1] is more than 4 µM. For the same compound, the CC50 with HEK293 is more than 20 µM.
In the case of `N=C(N)c1ccc(OCCCCCOc2ccc(C(=N)N)cc2)cc1` [PENTAMIDINE], in the data set on Trypanosoma brucei [1], the EC50 is 0.012 µM. Besides, the CC50 in the data set with HEK293 was more than 4 µM. The Time in the data set on Trypanosoma brucei [3] is more than 30 h.
`COc1cc(/C=C/C(=O)/C=C/c2ccccc2)ccc1O`: the EC50 with Trypanosoma brucei [1] was 0.66 µM. Besides, the CC50 with HEK293 stood at 5.63 µM.
For `COc1cc(CCC(O)CCc2cc(OC)c(OC)c(OC)c2)cc(OC)c1OC`, in that order: more than 4 µM and more than 20 µM.
As to `O=C(/C=C/c1ccccc1)/C=C/c1ccc(Br)cc1`, the EC50 in the data set on Trypanosoma brucei [1] worked out at 2.33 µM. Further, in the data set with HEK293, the CC50 was 7.05 µM.
The matching figures for `COc1ccc(CCC(=O)CCc2ccc(OC)c(OC)c2)cc1OC`: more than 4 µM and more than 20 µM.
Consider `O=C(/C=C/c1ccccc1)CC(=O)/C=C/c1ccccc1`, for which the EC50 with Trypanosoma brucei [1] is more than 4 µM. The CC50 in the data set with HEK293 is more than 20 µM.
For `O=C(/C=C/c1ccccc1)/C=C/c1ccc(O)cc1`, in the data set with Trypanosoma brucei [1], the EC50 came out at 1.25 µM. In the data set with HEK293, the CC50 stood at 5.85 µM.
As to `O=C(/C=C/c1ccc(Cl)c(Cl)c1)CC(=O)/C=C/c1ccc(Cl)c(Cl)c1`, the EC50 with Trypanosoma brucei [1] is more than 4 µM. Further, the CC50 with HEK293 was more than 20 µM.
On to `O=C(/C=C/c1cccc(Br)c1)/C=C/c1cccc(Br)c1`, for which the EC50 with Trypanosoma brucei [1] is more than 4 µM. For the same compound, the CC50 in the data set with HEK293 is more than 20 µM.
For `O=C(/C=C/c1ccccc1)/C=C/c1ccc(Cl)c(Cl)c1`, the concentration for a half-maximal effect (EC50) with Trypanosoma brucei [1] was found to be 2.15 µM. Also, in the data set on HEK293, the CC50 worked out at 11.3 µM.
In the case of `COc1cc(/C=C/C(=O)CC(=O)/C=C/c2ccc(O)c(OC)c2)ccc1O` [CURCUMIN], in the data set on Trypanosoma brucei [1], the EC50 worked out at 1.78 µM. In addition, the CC50 in the data set with HEK293 turned out to be 5.56 µM.
For `O=C(/C=C/c1ccccc1)/C=C/c1ccc(C(F)(F)F)cc1`, the EC50 in the data set on Trypanosoma brucei [1] was 2.51 µM. In the data set with HEK293, the CC50 was more than 20 µM.
In the case of `O=C(/C=C/c1ccccc1)/C=C/c1cccc([N+](=O)[O-])c1`, the EC50 in the data set with Trypanosoma brucei [1] came to 0.2 µM. Further, the Time in the data set on Trypanosoma brucei [4] was less than 24 h; in the data set with Trypanosoma brucei [5] it was less than 6 h. Further, the CC50 with HEK293 is 2.88 µM. The outcome with Trypanosoma brucei [6], with Trypanosoma brucei [7] and with Trypanosoma brucei [8] was Active.
As to `O=C(/C=C/c1ccccc1)/C=C/c1ccc(Cl)cc1`, the EC50 in the data set with Trypanosoma brucei [1] stood at 1.93 µM. The CC50 in the data set with HEK293 was more than 20 µM.
In the case of `COc1cc(/C=C/C(=O)/C=C/c2cc(OC)c(OC)c(OC)c2)cc(OC)c1OC`, the EC50 in the data set with Trypanosoma brucei [1] came out at 0.36 µM. Also, the CC50 with HEK293 turned out to be 0.3 µM.
Take `COc1ccc(/C=C/C(=O)/C=C/c2ccc(OC)c(OC)c2)cc1OC`: in the data set on Trypanosoma brucei [1], the EC50 came out at 0.42 µM. Also, in data set [2], the selectivity ratio is more than 10. Besides, the CC50 in the data set with HEK293 was found to be 4.55 µM.
As for `CN(C)c1ccc(/C=C/C(=O)/C=C/c2ccccc2)cc1`, the EC50 in the data set with Trypanosoma brucei [1] was more than 4 µM. Moreover, the CC50 in the data set on HEK293 is 9.79 µM.
For `O=C(CCc1ccccc1Cl)CCc1ccccc1Cl`, in that order: more than 4 µM and more than 20 µM.
Regarding `O=C(/C=C/c1ccccc1)/C=C/c1ccc(O)c(O)c1`, in the data set on Trypanosoma brucei [1], the EC50 turned out to be 0.37 µM. Moreover, the CC50 in the data set on HEK293 turned out to be 5.54 µM.
Take `COc1ccc(/C=C/C(=O)/C=C/c2ccccc2)cc1`: the EC50 in the data set on Trypanosoma brucei [1] is more than 4 µM. The CC50 in the data set on HEK293 stood at 5.49 µM.
As for `COc1ccc(/C=C/C(=O)CC(=O)/C=C/c2ccc(OC)cc2OC)c(OC)c1`, the EC50 in the data set with Trypanosoma brucei [1] is more than 4 µM.
On to `Cc1ccc(/C=C/C(=O)/C=C/c2ccc(C)cc2)cc1`, for which the EC50 in the data set with Trypanosoma brucei [1] was more than 4 µM. In the data set with HEK293, the cytotoxic concentration (CC50) was more than 20 µM.
With `COc1cc(CCC(=O)CCc2cc(OC)c(OC)c(OC)c2)cc(OC)c1OC`, in the data set with Trypanosoma brucei [1], the EC50 is more than 4 µM. Further, the CC50 with HEK293 is more than 20 µM.
The matching figures for `COc1cccc(/C=C/C(=O)/C=C/c2cccc(OC)c2)c1`: more than 4 µM and more than 20 µM.
Regarding `OC(CCc1cccc(Br)c1)CCc1cccc(Br)c1`, in the data set with Trypanosoma brucei [1], the EC50 was more than 4 µM. Besides, the CC50 in the data set with HEK293 was more than 20 µM.
With `COc1cc(/C=C2\CCC/C(=C\c3cc(OC)cc(OC)c3)C2=O)cc(OC)c1`, in the data set with Trypanosoma brucei [1], the EC50 is more than 4 µM. Also, the CC50 in the data set on HEK293 was determined as 3.7 µM.
With `O=C(/C=C/c1ccccc1)/C=C/c1cccc(O)c1`, the EC50 with Trypanosoma brucei [1] is 0.29 µM. Also, the CC50 with HEK293 came out at 5.79 µM.
